Assay results reported in ChEMBL document CHEMBL1817593, “C5'-Alkyl Substitution Effects on Digitoxigenin α-l-Glycoside Cancer Cytotoxicity” (ACS Med Chem Lett, 2011).

Tests used:
Type in all cases: functional
OVCAR-8 = assay: Cytotoxicity against human OVCAR8 cells after 48 hrs by sulforhodamine B assay; settings: OVCAR-8, 48 h
NCI-H460 [1] = assay: Cytotoxicity against human NCI-H460 cells assessed as cell death in serum free medium at 10 nM after 12 hrs by Hoechst 33342/propidium iodide staining based fluorescence microscopy
How it was run: (§1)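 NCI-H460 human lung cancer cells exposed 12 h to 10 nM–10 μM drug, including a 50 nM single-concentration test. Nuclei were stained with Hoechst 33342 and necrotic cells with propidium iodide. Apoptotic cells were scored by condensed or fragmented blue nuclei and necrotic cells by red PI staining. Total cell death (apoptosis plus necrosis) was recorded; N = 6.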

UO-31 = assay: Cytotoxicity against human UO31 cells after 48 hrs by sulforhodamine B assay; settings: UO-31, 48 h
786-0 = assay: Cytotoxicity against human 786-0 cells after 48 hrs by sulforhodamine B assay; settings: 786-0, 48 h
SNB-75 = assay: Cytotoxicity against human SNB75 cells after 48 hrs by sulforhodamine B assay; settings: SNB-75, 48 h
NCI-H460 [2] = assay: Cytotoxicity against human NCI-H460 cells assessed as cell viability at 500 nM after 48 hrs by MTT assay; settings: NCI-H460, 48 h, read-out: Activity
How it was run: (§2)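 Viability of NCI-H460 cells was measured by MTT (mitochondrial enzymatic activity) after 48 h exposure, within a dose series spanning 1 nM–10 μM. N = 9, analysed by two-way ANOVA.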

A549 = assay: Cytotoxicity against human A549/ATCC cells after 48 hrs by sulforhodamine B assay; settings: A549, 48 h
HL-60(TB) = assay: Cytotoxicity against human HL-60(TB) cells after 48 hrs by sulforhodamine B assay; settings: HL-60, 48 h
RPMI-8226 = assay: Cytotoxicity against human RPMI8226 cells after 48 hrs by sulforhodamine B assay; settings: RPMI-8226, 48 h
Malme-3M = assay: Cytotoxicity against human MALME-3M cells after 48 hrs by sulforhodamine B assay
SK-MEL-5 = assay: Cytotoxicity against human SK-MEL-5 cells after 48 hrs by sulforhodamine B assay; settings: SK-MEL-5, 48 h
MCF7 = assay: Cytotoxicity against human MCF7 cells after 48 hrs by sulforhodamine B assay; settings: MCF7, 48 h
OVCAR-4 = assay: Cytotoxicity against human OVCAR4 cells after 48 hrs by sulforhodamine B assay; settings: OVCAR-4, 48 h
PC-3 = assay: Cytotoxicity against human PC3 cells after 48 hrs by sulforhodamine B assay; settings: PC-3, 48 h
NCI-H460 [3] = assay: Cytotoxicity against human NCI-H460 cells assessed as cell death in serum free medium at 1000 nM after 12 hrs by Hoechst 33342/propidium iodide staining based fluorescence microscopy; how it was run: as §1
NCI-H226 = assay: Cytotoxicity against human NCI-H226 cells after 48 hrs by sulforhodamine B assay; settings: NCI-H226, 48 h
HOP-92 = assay: Cytotoxicity against human HOP92 cells after 48 hrs by sulforhodamine B assay; settings: HOP-92, 48 h
MDA-MB-231 = assay: Cytotoxicity against human MDA-MB-231 cells after 48 hrs by sulforhodamine B assay; settings: MDA-MB-231, 48 h
IGROV-1 = assay: Cytotoxicity against human IGROV1 cells after 48 hrs by sulforhodamine B assay; settings: IGROV-1, 48 h
NCI-H460 [4] = assay: Induction of apoptosis in human NCI-H460 cells in serum free medium at 50 nM after 12 hrs by Hoechst 33342/propidium iodide staining based fluorescence microscopy
How it was run: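 NCI-H460 cells exposed to a single 50 nM concentration for 12 h. Cells stained with Hoechst 33342 and propidium iodide. Blue cells with condensed or fragmented nuclei were scored as apoptotic and red, ruptured cells as necrotic. Result given as % apoptotic cell death; N = 6, one-way ANOVA.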

MDA-MB-435 = assay: Cytotoxicity against human MDA-MB-435 breast cancer cells after 48 hrs by sulforhodamine B assay; settings: MDA-MB-435, 48 h
NCI-H460 [5] = assay: Cytotoxicity against human NCI-H460 cells assessed as cell viability after 48 hrs by MTT assay; settings: NCI-H460, 48 h
How it was run: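 NCI-H460 cells were exposed to drug for 48 h, and viability was read by MTT as mitochondrial enzymatic activity. GI50 was derived from dose-response curves (1 nM–10 μM). Values are from three independent experiments with duplicate determinations, given with standard error of the mean.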

NCI-H322M = assay: Cytotoxicity against human NCI-H322M cells after 48 hrs by sulforhodamine B assay
K562 = assay: Cytotoxicity against human K562 cells after 48 hrs by sulforhodamine B assay; settings: K562, 48 h
NCI-H460 [6] = assay: Cytotoxicity against human NCI-H460 cells assessed as cell viability at 1000 nM after 48 hrs by MTT assay; settings: NCI-H460, 48 h, read-out: Activity; how it was run: as §2
A498 = assay: Cytotoxicity against human A498 cells after 48 hrs by sulforhodamine B assay; settings: A498, 48 h
NCI-H460 [7] = assay: Cytotoxicity against human NCI-H460 cells assessed as cell death in serum free medium at 50 nM after 12 hrs by Hoechst 33342/propidium iodide staining based fluorescence microscopy; how it was run: as §1
NCI-H460 [8] = assay: Cytotoxicity against human NCI-H460 cells assessed as cell death in serum free medium at 75 nM after 12 hrs by Hoechst 33342/propidium iodide staining based fluorescence microscopy; how it was run: as §1
OVCAR-5 = assay: Cytotoxicity against human OVCAR5 cells after 48 hrs by sulforhodamine B assay; settings: OVCAR-5, 48 h
T47D = assay: Cytotoxicity against human T47D cells after 48 hrs by sulforhodamine B assay
RXF 393 = assay: Cytotoxicity against human RXF393 cells after 48 hrs by sulforhodamine B assay; settings: RXF 393, 48 h
SN12C = assay: Cytotoxicity against human SN12C cells after 48 hrs by sulforhodamine B assay
UACC-62 = assay: Cytotoxicity against human UACC62 cells after 48 hrs by sulforhodamine B assay; settings: UACC-62, 48 h
NCI-H460 [9] = assay: Cytotoxicity against human NCI-H460 cells assessed as cell viability at 1 nM after 48 hrs by MTT assay; settings: NCI-H460, 48 h, read-out: Activity; how it was run: as §2
M14 = assay: Cytotoxicity against human M14 cells after 48 hrs by sulforhodamine B assay; settings: M14, 48 h
NCI/ADR-RES = assay: Cytotoxicity against human NCI/ADR-RES cells after 48 hrs by sulforhodamine B assay
SK-OV-3 = assay: Cytotoxicity against human SKOV3 cells after 48 hrs by sulforhodamine B assay; settings: SK-OV-3, 48 h
TK-10 = assay: Cytotoxicity against human TK10 cells after 48 hrs by sulforhodamine B assay; settings: TK-10, 48 h
MOLT-4 = assay: Cytotoxicity against human MOLT4 cells after 48 hrs by sulforhodamine B assay; settings: MOLT-4, 48 h

| Structure (SMILES) | GI50 (OVCAR-8) | Activity (NCI-H460 [1]) | GI50 (UO-31) | GI50 (786-0) | GI50 (SNB-75) | viability at 0.5 µM (NCI-H460 [2]) | GI50 (A549) | GI50 (HL-60(TB)) | GI50 (RPMI-8226) | GI50 (Malme-3M) | GI50 (SK-MEL-5) | GI50 (MCF7) | GI50 (OVCAR-4) | GI50 (PC-3) | Activity (NCI-H460 [3]) | GI50 (NCI-H226) | GI50 (HOP-92) | GI50 (MDA-MB-231) | GI50 (IGROV-1) | Activity (NCI-H460 [4]) | also measured |
| --- | --- | --- | --- | --- | --- | --- | --- | --- | --- | --- | --- | --- | --- | --- | --- | --- | --- | --- | --- | --- | --- |
| CC(C)C[C@@H]1O[C@@H](O[C@H]2CC[C@@]3(C)[C@H](CC[C@@H]4[C@@H]3CC[C@]3(C)[C@@H](C5=CC(=O)OC5)CC[C@]43O)C2)CC[C@H]1O | 29.6 nM | 10.03% | 27.7 nM | 23.3 nM | 85.3 nM | 4.88% | 13.4 nM | 18.3 nM | 35.6 nM | 25.7 nM | 27.7 nM | 52.8 nM | 85.5 nM | 46.3 nM | 94.8% | 95.9 nM | 74.2 nM | 225 nM | 29.9 nM | 9.2821% | GI50 (MDA-MB-435): 149 nM; GI50 (NCI-H460 [5]): 8.27 nM; GI50 (NCI-H322M): 42.5 nM; GI50 (K562): 26.9 nM; viability at 1 µM (NCI-H460 [6]): 3.64%; GI50 (A498): 27 nM; Activity (NCI-H460 [7]): 13.06%; Activity (NCI-H460 [8]): 15%; GI50 (OVCAR-5): 113 nM; GI50 (T47D): 36.2 nM; GI50 (RXF 393): 18.6 nM; GI50 (SN12C): 23.7 nM; GI50 (UACC-62): 50.5 nM; viability at 0.001 µM (NCI-H460 [9]): 81.8%; GI50 (M14): 67.2 nM; GI50 (NCI/ADR-RES): 26.9 nM; GI50 (SK-OV-3): 43.1 nM; GI50 (TK-10): 28.6 nM; GI50 (MOLT-4): 13.1 nM |
| CC(C)[C@@H]1O[C@@H](O[C@H]2CC[C@@]3(C)[C@H](CC[C@@H]4[C@@H]3CC[C@]3(C)[C@@H](C5=CC(=O)OC5)CC[C@]43O)C2)CC[C@H]1O | 56.2 nM | 9.96% | 23.4 nM | 26.8 nM | 92.6 nM | 6.35% | 17.7 nM | 14.3 nM | 78.4 nM | 63.6 nM | 22.6 nM | 161 nM | 123 nM | 61.9 nM | 90.66% | 119 nM | 79.8 nM | 259 nM | 54.2 nM | 11.993% | GI50 (MDA-MB-435): 150 nM; GI50 (NCI-H460 [5]): 7.66 nM; GI50 (NCI-H322M): 77.4 nM; GI50 (K562): 47 nM; viability at 1 µM (NCI-H460 [6]): 5.21%; GI50 (A498): 90.1 nM; Activity (NCI-H460 [7]): 14.48%; Activity (NCI-H460 [8]): 16.05%; GI50 (OVCAR-5): 107 nM; GI50 (T47D): 95.9 nM; GI50 (RXF 393): 14 nM; GI50 (SN12C): 23.7 nM; GI50 (UACC-62): 119 nM; viability at 0.001 µM (NCI-H460 [9]): 81.1%; GI50 (M14): 93.4 nM; GI50 (NCI/ADR-RES): 31.5 nM; GI50 (SK-OV-3): 118 nM; GI50 (TK-10): 53.8 nM; GI50 (MOLT-4): 16.9 nM |
